Data set [1] concerns scavenger receptors (liver uptake of 125I-pGL3 polyplexes). The data set is described as follows: Inhibition of liver uptake of 125I-pGL3 polyplexes by excess PEG-peptide. It is filed as in vivo. The following applies: mice, PEG 5 kDa peptides dosed in excess (not shown).
The next data set relates to serum DNAse. The following applies: cited from earlier work.
Data set [2] has as its system liver hepatocytes (luciferase expression). The data set is described as follows: HD-stimulated / direct HD luciferase gene expression in liver. It is filed as in vivo, mice. The following applies: for fold increase of expression on substitution for the PEG-peptide five Lys shorter: 80 nmol PEG-peptide, 1 μg pGL3, HD-stimulation at 1 hour. The method, boiled down:
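Triplicate mice received 1 μg pGL3 polyplex with 10, 40 or 80 nmol PEG-peptide in 100 μL HBM by tail vein. After 1 h circulation, 1.8 mL saline (per 20 g mouse) was given hydrodynamically over 5 s by tail vein. Liver bioluminescence was imaged 24 h later and analysed as log10 values. Controls: naked pGL3 with HD at 5 min, and direct HD of pGL3.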

The test system of the next data set is liver. On the set-up: species or system mice. To be noted: mouse, in vivo.

On to PEG5kDa-Cys-Trp-Lys15, for which the “inhibition of polyplex uptake into the liver when dosed in excess” value in data set [1] is “failed to inhibit polyplex uptake into the liver”.
In the case of PEG5kDa-Cys-Trp-Lys18, in the data set on serum DNAse, the “resistance of polyplexes to metabolism by serum DNAse in vitro” value is “resisted metabolism by serum DNAse in vitro”.
Take PEG30kDa-Cys-Trp-Lys20: the “fold increase of expression on substitution for the PEG-peptide five Lys shorter” value in data set [2] was 5 fold.
Turning to PEG30kDa-Cys-Trp-Lys25, in the data set on liver, the “maximal percent of polyplex dose taken up by liver” value is recorded as about 30% and the “percent of polyplex dose taken up by liver” value is on record as “approximately 16%”. For the same substance, the “fold increase of expression on substitution for the PEG-peptide five Lys shorter” value in data set [2] is on record as 5 fold. In addition, the “fold increase of expression (over 10 nmol dose)” value in data set [2] (1 μg pGL3 polyplex with 40 nmol PEG-peptide, HD-stimulation at 1 hour) stood at 100 fold. Besides, in data set [2] (1 μg pGL3 polyplex with 80 nmol PEG-peptide, HD-stimulation at 1 hour), the “further fold improvement of expression (over 40 nmol dose)” value came out at 15 fold.

Values taken from PMC4837691 (Molecular pharmaceutics, 2015).
